Converted amounts (≈) assume the structure as drawn. The source made the active and inactive calls. The rule behind the calls is not given here.
Columns and labels:
[1] = Volume of distribution at steady state in Wistar-Hannover rat at 2 mg/kg, iv by LC-MS/MS analysis; format: ADME, organism-based; conditions: in vivo, read-out: Vdss
How it was run: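 Male Wistar–Hannover rats (~300 g, n = 3) received a 2 mg/kg IV bolus through a jugular vein cannula, dosed from a 5 mg/mL solution in DMSO/PEG400 (1:1). EDTA blood was sampled from pre-dose to 24 h. Plasma was protein-precipitated with acetonitrile and analysed by positive-ion APCI LC-MS/MS. Vdss was calculated non-compartmentally as plasma clearance × mean residence time and reported as the mean.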

[2] = target: Voltage-dependent L-type calcium channel subunit alpha-1C (Homo sapiens, UniProt Q13936); experiment: Inhibition of Cav1.2 (unknown origin)
[3] = In vivo receptor occupancy at PDE10A receptor in MK-801-induced psychosis rat model striatum at 0.75 mg/kg, po administered 1 hr prior to MK-801 administration and measured after 90 mins; format: functional; conditions: time 2.5 hrs
How it was run: (§1)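 Rats in the MK-801 locomotor study were dosed orally at 0.25, 0.50 or 0.75 mg/kg. Plasma was taken 2.5 h post dose and drug levels measured. Striatal PDE10A occupancy was derived from plasma concentration using the [3H]MK-8193 ex vivo occupancy relation. n = 8/group; mean (SEM).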

[4] = Selectivity ratio of Ki for N-terminal GST-tagged human recombinant PDE1A expressed in baculovirus-infected Sf9 cells to Ki for human PDE10A2 transfected in human AD293 cells cytosolic fraction
[5] = Plasma concentration in rat at 0.08 mg/kg, po measured after 1 hr; format: ADME, organism-based
How it was run: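 Rat novel object recognition (episodic memory) study, orally dosed. Plasma drawn 1 h post dose at end of the experiment for compound level. n = 4/group, reported as mean (SEM).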

[6] = Inhibition of IKS channel (unknown origin); design: species or system Homo sapiens
[7] = Selectivity ratio of Ki for N-terminal GST-tagged human recombinant PDE11A4 (1 to 943 residues) expressed in baculovirus-infected Sf9 cells to Ki for human PDE10A2 transfected in human AD293 cells cytosolic fraction
[8] = Aqueous solubility of the compound at pH 7; format: physicochemical; conditions: buffer
[9] = target: Somatostatin receptor type 2 (Homo sapiens, UniProt P30874); experiment: Displacement of [125I]somatostatin from human full-length recombinant SSTR2 expressed in CHO-K1 cells by radioligand binding assay; format: cell-based
[10] = Solubility of compound in FaSSIF; format: physicochemical; conditions: simulated gi fluid
[11] = Lipophilicity, log D of the compound; format: physicochemical; conditions: octanol/water
[12] = target: T1, cAMP and cAMP-inhibited cGMP 3',5'-cyclic phosphodiesterase 10A (Homo sapiens, UniProt Q9Y233); experiment: Inhibition of human PDE10A2 transfected in human AD293 cells cytosolic fraction using cAMP as substrate by fluorescence polarization assay; format: subcellular, Cytosol
[13] = Volume of distribution at steady state in Rhesus monkey at 0.5 mg/kg, iv by LC-MS/MS analysis; format: ADME, organism-based, Macaca mulatta; conditions: in vivo, read-out: Vdss
How it was run: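 Three male rhesus monkeys received a 0.5 mg/kg IV bolus into the saphenous or cephalic vein, dosed from a 5 mg/mL solution in DMSO:PEG400 (1:1). EDTA plasma was collected from pre-dose to 24 h. Samples were protein-precipitated with acetonitrile and quantified by positive-ion APCI LC-MS/MS. Vdss was obtained by non-compartmental analysis as clearance × mean residence time, and values are means (n = 3).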

[14] = Solubility of compound in acidic simulated gastric fluid; format: physicochemical; conditions: simulated gi fluid
[15] = Plasma concentration in MK-801-induced psychosis rat model at 0.75 mg/kg, po administered 1 hr prior to MK-801 administration and measured after 90 mins; format: ADME, organism-based; conditions: time 150 min
How it was run: (§2)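 Rats dosed orally, then MK-801 1 h later; locomotor activity recorded over 90 min. Plasma drawn 2.5 h post dose at end of the study and assayed for compound. n = 8/group, reported as mean (SEM).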

[16] = target: T1, cAMP and cAMP-inhibited cGMP 3',5'-cyclic phosphodiesterase 10A; experiment: Inhibition of human recombinant full length PDE10A
[17] = target: Voltage-gated inwardly rectifying potassium channel KCNH2 (Homo sapiens, UniProt Q12809); experiment: Displacement of MK499 from hERG; format: toxicity
[18] = Oral bioavailability in Wistar-Hannover rat at 10 mg/kg; format: ADME, organism-based; conditions: in vivo
How it was run: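 Oral gavage, 5 mL/kg. Rats (n = 3 male Wistar–Hannover) received 10 mg/kg in acidified 10% Tween 80, pH 2, sampled 0.25–24 h. Rhesus (2 female, 1 male) received 5 mg/kg in 0.5% methylcellulose with 1 mol equiv HCl. Plasma quantified by LC-MS/MS. F was taken from dose-adjusted PO/IV AUC0-inf ratios versus the 2 mg/kg (rat) or 0.5 mg/kg (rhesus) IV legs; values are means of n = 3.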

[19] = In vivo receptor occupancy at PDE10A receptor in MK-801-induced psychosis rat model striatum at 0.5 mg/kg, po administered 1 hr prior to MK-801 administration and measured after 90 mins; format: functional; conditions: time 2.5 hrs; how it was run: as §1
[20] = target: T1, cAMP and cAMP-inhibited cGMP 3',5'-cyclic phosphodiesterase 10A; experiment: Reversible binding affinity to human full length His-tagged PDE10A2 assessed as half-life on the enzyme measured at 25 degC by surface plasmon resonance analysis
[21] = Protein binding in rat plasma; format: ADME, cell-free
[22] = In vivo receptor occupancy at PDE10A receptor in MK-801-induced psychosis rat model striatum at 0.25 mg/kg, po administered 1 hr prior to MK-801 administration and measured after 90 mins; format: functional; conditions: time 2.5 hrs; how it was run: as §1
[23] = Plasma concentration in MK-801-induced psychosis rat model at 0.5 mg/kg, po administered 1 hr prior to MK-801 administration and measured after 90 mins; format: ADME, organism-based; conditions: time 150 min; how it was run: as §2
[24] = In vivo receptor occupancy at PDE10A receptor in rat striatum at 0.08 mg/kg, po measured after 1 hr; format: functional
How it was run: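 Striatal PDE10A occupancy in rats given the compound orally during the novel object recognition test. Occupancy was not measured directly but derived from plasma concentration taken 1 h post dose. n = 4/group, reported as mean (SEM).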

[25] = Selectivity ratio of Ki for N-terminal GST-tagged human recombinant PDE4A1A (1 to 647 residues) expressed in baculovirus-infected Sf9 cells to Ki for human PDE10A2 transfected in human AD293 cells cytosolic fraction
Rattus norvegicus = experiment: Cognitive-enhancing activity in rat assessed as improvement in novel object recognition at 0.16 to 0.25 mg/kg, po measured after 1 hr by novel object recognition test; format: functional, organism-based; conditions: dose 0.16-0.25 mg/kg
How it was run: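 Novel object recognition in rats: oral dosing, then discrimination of a novel object from one seen 48 h earlier. Doses 0.08–0.25 mg/kg; donepezil 0.56 mg/kg as positive control. Groups compared with vehicle (p < 0.05). Plasma for exposure taken 1 h post dose, n = 4/group.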

[26] = Half life in Rhesus monkey at 0.5 mg/kg, iv by LC-MS/MS analysis; format: ADME, organism-based, Macaca mulatta; conditions: in vivo
How it was run: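 IV bolus in DMSO/PEG400 (1:1). Male Wistar–Hannover rats (n = 3, ~300 g): 2 mg/kg via jugular cannula, sampled 0.03–24 h. Male rhesus (n = 3): 0.5 mg/kg into saphenous or cephalic vein, sampled to 24 h. Plasma (EDTA) analysed by LC-MS/MS after acetonitrile precipitation. Non-compartmental analysis; CL = dose/AUC0-inf; t1/2 from log-linear regression of the terminal phase. Values are means.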

T1 sequence (Q9Y233 whole entry): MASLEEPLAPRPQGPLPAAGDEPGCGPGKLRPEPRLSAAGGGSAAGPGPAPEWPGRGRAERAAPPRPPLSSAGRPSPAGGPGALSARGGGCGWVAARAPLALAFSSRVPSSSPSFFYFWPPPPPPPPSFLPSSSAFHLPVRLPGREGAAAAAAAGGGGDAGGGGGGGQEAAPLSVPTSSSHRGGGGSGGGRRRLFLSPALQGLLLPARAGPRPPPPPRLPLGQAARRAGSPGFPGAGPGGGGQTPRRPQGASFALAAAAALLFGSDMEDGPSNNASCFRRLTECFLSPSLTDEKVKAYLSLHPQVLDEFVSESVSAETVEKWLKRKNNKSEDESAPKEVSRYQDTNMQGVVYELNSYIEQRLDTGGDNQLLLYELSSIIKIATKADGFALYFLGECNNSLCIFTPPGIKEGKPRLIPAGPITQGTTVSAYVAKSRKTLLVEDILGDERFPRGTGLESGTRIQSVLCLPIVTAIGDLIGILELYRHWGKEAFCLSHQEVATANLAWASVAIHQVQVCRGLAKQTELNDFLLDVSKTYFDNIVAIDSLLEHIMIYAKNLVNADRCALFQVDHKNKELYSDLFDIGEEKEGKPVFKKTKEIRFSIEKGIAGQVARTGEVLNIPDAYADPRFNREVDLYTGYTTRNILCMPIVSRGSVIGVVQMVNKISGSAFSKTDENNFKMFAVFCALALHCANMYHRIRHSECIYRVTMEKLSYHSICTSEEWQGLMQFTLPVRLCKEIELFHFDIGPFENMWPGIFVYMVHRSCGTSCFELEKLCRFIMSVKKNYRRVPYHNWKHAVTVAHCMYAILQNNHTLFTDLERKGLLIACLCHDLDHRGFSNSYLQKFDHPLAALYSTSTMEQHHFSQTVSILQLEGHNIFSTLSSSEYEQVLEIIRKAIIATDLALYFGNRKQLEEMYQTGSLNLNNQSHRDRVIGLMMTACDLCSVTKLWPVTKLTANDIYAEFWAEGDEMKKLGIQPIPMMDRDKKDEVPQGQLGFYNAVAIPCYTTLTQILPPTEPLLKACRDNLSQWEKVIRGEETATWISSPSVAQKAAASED
Voltage-dependent L-type calcium channel subunit alpha-1C, sequence (Q13936 whole entry): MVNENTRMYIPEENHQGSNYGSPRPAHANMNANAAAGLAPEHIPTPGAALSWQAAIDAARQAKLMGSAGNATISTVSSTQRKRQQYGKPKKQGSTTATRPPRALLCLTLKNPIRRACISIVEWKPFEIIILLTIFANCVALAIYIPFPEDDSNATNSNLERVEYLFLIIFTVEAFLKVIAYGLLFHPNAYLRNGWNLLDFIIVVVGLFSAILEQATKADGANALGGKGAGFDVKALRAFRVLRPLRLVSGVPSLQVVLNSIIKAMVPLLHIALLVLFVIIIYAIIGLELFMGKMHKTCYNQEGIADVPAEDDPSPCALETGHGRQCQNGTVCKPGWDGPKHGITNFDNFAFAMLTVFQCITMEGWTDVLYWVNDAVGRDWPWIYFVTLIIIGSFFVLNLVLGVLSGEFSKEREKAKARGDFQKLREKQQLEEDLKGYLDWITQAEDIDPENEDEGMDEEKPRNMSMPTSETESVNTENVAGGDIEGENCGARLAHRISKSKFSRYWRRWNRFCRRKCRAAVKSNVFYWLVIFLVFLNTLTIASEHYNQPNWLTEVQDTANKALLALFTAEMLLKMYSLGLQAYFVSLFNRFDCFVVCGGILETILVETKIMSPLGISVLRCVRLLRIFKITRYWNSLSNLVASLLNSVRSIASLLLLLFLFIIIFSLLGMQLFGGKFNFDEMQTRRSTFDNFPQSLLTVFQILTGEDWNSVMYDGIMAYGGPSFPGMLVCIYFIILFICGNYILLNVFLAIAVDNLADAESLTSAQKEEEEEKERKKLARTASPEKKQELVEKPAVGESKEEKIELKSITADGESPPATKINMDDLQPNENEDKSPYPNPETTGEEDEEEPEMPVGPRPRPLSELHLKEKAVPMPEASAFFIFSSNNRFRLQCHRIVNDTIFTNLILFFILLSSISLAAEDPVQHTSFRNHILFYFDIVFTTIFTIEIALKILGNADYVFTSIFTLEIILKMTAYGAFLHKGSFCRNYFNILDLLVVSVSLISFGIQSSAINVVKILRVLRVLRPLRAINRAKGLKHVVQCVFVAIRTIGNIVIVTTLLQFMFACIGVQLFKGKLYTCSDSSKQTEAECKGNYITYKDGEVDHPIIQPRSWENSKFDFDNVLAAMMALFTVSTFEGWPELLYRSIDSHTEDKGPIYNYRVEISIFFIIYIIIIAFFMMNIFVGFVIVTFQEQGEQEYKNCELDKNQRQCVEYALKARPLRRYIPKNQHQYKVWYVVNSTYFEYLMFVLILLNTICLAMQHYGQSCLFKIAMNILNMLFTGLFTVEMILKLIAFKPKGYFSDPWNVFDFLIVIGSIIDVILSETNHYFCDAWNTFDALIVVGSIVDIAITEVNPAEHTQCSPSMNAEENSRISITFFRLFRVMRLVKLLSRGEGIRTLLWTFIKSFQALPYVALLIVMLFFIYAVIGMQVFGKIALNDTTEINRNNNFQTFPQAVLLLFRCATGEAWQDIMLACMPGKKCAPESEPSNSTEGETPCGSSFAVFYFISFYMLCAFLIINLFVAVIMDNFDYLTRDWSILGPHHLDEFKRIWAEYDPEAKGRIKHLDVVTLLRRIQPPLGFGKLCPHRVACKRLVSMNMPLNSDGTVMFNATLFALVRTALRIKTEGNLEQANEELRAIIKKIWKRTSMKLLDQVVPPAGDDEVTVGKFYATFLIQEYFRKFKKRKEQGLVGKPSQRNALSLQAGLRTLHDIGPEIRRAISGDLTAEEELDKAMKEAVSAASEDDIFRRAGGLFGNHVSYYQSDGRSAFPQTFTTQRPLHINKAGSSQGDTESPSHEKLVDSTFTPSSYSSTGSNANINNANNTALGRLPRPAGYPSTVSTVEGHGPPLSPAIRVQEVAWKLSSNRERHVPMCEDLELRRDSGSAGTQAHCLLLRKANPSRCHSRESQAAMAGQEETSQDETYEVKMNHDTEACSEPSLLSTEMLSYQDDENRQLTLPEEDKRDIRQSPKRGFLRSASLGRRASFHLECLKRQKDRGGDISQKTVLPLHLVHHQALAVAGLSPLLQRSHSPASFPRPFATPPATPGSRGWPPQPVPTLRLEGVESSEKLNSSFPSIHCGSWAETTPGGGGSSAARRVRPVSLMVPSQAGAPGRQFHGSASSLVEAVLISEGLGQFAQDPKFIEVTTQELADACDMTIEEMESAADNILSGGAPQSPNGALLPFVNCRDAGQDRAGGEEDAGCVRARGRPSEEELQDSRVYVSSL
Somatostatin receptor type 2, sequence (P30874 whole entry): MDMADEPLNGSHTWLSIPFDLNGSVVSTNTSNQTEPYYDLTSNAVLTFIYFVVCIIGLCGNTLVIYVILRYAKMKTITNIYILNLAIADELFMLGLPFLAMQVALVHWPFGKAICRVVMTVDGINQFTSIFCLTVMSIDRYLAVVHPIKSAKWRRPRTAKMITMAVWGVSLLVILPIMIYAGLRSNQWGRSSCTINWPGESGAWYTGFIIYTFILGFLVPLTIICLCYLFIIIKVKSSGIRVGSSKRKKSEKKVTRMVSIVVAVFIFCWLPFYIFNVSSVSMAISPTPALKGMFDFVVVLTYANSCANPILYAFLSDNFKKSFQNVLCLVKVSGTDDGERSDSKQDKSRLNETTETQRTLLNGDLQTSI
Voltage-gated inwardly rectifying potassium channel KCNH2, sequence (Q12809 whole entry): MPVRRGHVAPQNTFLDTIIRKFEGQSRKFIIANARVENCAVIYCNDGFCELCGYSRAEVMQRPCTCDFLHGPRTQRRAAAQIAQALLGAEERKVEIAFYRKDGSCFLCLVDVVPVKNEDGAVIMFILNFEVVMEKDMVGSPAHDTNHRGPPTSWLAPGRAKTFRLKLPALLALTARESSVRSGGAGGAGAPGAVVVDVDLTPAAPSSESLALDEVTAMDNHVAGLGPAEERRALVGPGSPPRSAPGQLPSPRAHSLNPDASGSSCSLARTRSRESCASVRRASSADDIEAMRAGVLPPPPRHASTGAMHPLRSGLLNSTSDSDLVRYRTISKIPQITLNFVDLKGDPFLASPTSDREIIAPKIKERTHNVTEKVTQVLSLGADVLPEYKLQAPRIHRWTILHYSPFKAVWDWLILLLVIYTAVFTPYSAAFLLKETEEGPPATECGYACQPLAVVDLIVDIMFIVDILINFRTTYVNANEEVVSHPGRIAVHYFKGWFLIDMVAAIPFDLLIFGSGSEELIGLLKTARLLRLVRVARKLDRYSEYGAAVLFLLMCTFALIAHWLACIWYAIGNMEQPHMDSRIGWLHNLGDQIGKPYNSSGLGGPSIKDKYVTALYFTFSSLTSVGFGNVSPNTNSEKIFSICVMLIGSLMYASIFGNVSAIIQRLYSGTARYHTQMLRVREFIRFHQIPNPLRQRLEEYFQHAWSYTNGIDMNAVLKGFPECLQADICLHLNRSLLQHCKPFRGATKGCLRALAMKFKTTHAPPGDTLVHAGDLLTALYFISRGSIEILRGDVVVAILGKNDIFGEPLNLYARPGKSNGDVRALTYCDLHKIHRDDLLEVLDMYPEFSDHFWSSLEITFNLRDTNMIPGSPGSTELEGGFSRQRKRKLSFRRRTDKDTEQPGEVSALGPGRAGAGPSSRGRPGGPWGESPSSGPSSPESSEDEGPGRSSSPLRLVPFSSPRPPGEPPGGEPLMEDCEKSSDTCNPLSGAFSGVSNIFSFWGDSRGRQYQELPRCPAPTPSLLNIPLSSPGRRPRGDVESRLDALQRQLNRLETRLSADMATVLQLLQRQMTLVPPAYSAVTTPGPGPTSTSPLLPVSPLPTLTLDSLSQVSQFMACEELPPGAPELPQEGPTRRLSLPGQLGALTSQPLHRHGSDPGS

Cc1ccc([C@H]2C[C@@H]2COc2cc(NCc3nnc(C)s3)nc(C)n2)nc1 [MK-8189]
Vd [1]: 0.93 L/kg | IC50 [2]: > 30000 nM | Occ [3]: 50% | Ratio Ki [4]: > 500000 | concentration at 1 h [5]: 16 nM | IC50 [6]: > 30000 nM | Ratio Ki [7]: > 500000 | solubility [8]: 167 µM (≈ 63.9 µg/mL) | IC50 [9]: 2800 nM | solubility [10]: 170 µg/mL (≈ 0.444 mM) | logD [11]: 2.1 | Ki [12]: 0.029 nM | Vd [13]: 1.4 L/kg | solubility [14]: 5000 µg/mL (≈ 13.1 mM) | concentration at 2.5 h [15]: 50 nM | IC50 [16]: 1.6 nM | IC50 [17]: 33000 nM | F [18]: 46% | Occ [19]: 41% | T1/2 [20]: 6.7 min | PPB [21]: 91.8% | Occ [22]: 25% | concentration at 2.5 h [23]: 36 nM | Occ [24]: 24% | Ratio Ki [25]: > 500000 | Activity (Rattus norvegicus): Active | t1/2 [26]: 252 min

From ChEMBL document CHEMBL5316310, “Discovery of MK-8189, a Highly Potent and Selective PDE10A Inhibitor for the Treatment of Schizophrenia” (J Med Chem, 2023)
